Source: ChEMBL document CHEMBL3870311, “Synthesis and biological evaluation of C1-O-substituted-3-(3-butylamino-2-hydroxy-propoxy)-xanthen-9-one as topoisomerase IIα catalytic inhibitors” (Eur J Med Chem, 2016)
pIC50: −log10 of the molar value. Counter-ions that a name gives are not always drawn.

How the values were obtained:
[1] = Cytotoxicity against human HeLa cells assessed as reduction in cell growth after 72 hrs by CCK8 assay; format: functional, cell-based
Procedure, shortened: (§1)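 Cells (2~4 x 10^4 per well) seeded overnight in media with 10% FBS, 37 °C, 5% CO₂, then exposed to graded compound concentrations for 72 h. CCK-8 solution added for a further 4 h; absorbance read at 450 nm. IC₅₀ from four-parameter logistic fit; adriamycin, etoposide and camptothecin as positive controls.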

[2] = Cytotoxicity against human HCT15 cells assessed as reduction in cell growth after 72 hrs by CCK8 assay; format: functional, cell-based; conditions: HCT-15, 72 h; procedure, shortened: as §1
[3] = target: T1, DNA topoisomerase 2-alpha (Homo sapiens, UniProt P11388); test: Inhibition of human topoisomerase-2 alpha at 20 uM using supercoiled pBR322 DNA as substrate after 30 mins by agarose gel electrophoresis relative to control
[4] = Cytotoxicity against human NCI-N87 cells assessed as reduction in cell growth after 72 hrs by CCK8 assay; format: functional, cell-based; conditions: NCI-N87, 72 h; procedure, shortened: as §1
[5] = Cytotoxicity against human T47D cells assessed as reduction in cell growth after 72 hrs by CCK8 assay; format: functional, cell-based; procedure, shortened: as §1
[6] = target: T1, DNA topoisomerase 2-alpha; test: Inhibition of human topoisomerase-2 alpha at 100 uM using supercoiled pBR322 DNA as substrate after 30 mins by agarose gel electrophoresis method relative to control

T1 sequence (P11388 whole entry): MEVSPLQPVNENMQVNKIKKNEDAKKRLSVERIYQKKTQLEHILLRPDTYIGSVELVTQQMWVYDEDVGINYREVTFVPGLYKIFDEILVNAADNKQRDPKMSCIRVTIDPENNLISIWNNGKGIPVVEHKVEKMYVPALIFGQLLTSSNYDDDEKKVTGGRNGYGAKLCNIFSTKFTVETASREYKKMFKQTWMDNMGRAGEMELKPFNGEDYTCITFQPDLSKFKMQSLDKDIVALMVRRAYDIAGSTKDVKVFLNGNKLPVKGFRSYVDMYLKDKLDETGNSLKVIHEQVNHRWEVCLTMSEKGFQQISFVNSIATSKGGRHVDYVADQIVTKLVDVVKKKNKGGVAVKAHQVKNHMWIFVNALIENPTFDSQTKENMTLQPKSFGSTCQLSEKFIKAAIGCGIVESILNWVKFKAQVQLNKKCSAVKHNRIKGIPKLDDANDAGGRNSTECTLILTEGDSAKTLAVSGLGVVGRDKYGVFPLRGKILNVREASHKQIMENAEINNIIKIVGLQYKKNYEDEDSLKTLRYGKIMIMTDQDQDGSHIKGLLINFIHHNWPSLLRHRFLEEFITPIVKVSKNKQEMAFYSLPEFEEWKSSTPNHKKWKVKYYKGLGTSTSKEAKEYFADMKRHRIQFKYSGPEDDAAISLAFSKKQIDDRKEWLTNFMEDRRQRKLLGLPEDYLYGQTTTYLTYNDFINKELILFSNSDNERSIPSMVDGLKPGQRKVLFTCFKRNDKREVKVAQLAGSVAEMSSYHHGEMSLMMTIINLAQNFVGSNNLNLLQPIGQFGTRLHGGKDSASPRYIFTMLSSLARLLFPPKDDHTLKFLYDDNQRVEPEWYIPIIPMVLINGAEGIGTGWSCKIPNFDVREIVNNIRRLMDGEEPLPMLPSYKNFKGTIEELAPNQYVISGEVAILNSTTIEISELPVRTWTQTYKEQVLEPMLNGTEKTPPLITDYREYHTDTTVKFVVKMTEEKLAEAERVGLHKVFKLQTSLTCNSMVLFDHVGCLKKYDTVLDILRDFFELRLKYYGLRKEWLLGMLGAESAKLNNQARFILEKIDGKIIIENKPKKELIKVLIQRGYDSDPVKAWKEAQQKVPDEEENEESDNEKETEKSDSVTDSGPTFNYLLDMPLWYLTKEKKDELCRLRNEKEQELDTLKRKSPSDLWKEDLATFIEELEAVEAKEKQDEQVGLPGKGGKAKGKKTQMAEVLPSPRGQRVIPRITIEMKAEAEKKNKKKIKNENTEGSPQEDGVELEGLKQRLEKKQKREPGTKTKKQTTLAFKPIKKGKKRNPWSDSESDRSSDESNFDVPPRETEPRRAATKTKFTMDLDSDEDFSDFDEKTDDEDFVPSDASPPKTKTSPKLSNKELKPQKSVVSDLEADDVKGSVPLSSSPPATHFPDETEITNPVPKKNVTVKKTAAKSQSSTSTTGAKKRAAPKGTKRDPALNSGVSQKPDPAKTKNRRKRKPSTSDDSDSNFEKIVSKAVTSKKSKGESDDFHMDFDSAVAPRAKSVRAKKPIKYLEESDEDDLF

Structure (SMILES) | pIC50 [1] | pIC50 [2] | inhibition [3] | pIC50 [4] | pIC50 [5] | inhibition [6]
CCCCNCC(O)COc1cc(OCc2ccccc2)c2c(=O)c3ccccc3oc2c1 (stereo unspecified) | 5.15 | 5.51 | 22.2% | 5.84 | 5.55 | 65.4%
COc1cccc2c(=O)c3c(OCc4ccccc4)cc(OCC4CO4)cc3oc12 (stereo unspecified) | 5.78 | 6.47 | – | 5.76 | 5.69 | 3.3%
CCCCNCC(O)COc1cc(OCc2cccc(OC)c2)c2c(=O)c3cccc(OC)c3oc2c1 (stereo unspecified) | 5.64 | 5.76 | 12.4% | 5.88 | 5.87 | 41.6%
CC[C@@]1(O)C(=O)OCc2c1cc1n(c2=O)Cc2cc3ccccc3nc2-1 [CAMPTOTHECIN] | 6.89 | 8.85 | – | 6.22 | 7.10 | –
CCCCNCC(O)COc1cc(OCC)c2c(=O)c3cccc(OC)c3oc2c1 (stereo unspecified) | 4.63 | 4.97 | – | 5.65 | 5.37 | 10.7%
O=c1c2ccccc2oc2cc(OCC3CO3)cc(OCc3cccc(Cl)c3)c12 (stereo unspecified) | 5.45 | 5.71 | – | 5.72 | 5.48 | 0%
COc1cccc2c(=O)c3c(OCc4cccc(C(F)(F)F)c4)cc(OCC4CO4)cc3oc12 (stereo unspecified) | 5.37 | 6.44 | – | 5.65 | 5.54 | 0%
CC(C)Oc1cc(OCC2CO2)cc2oc3ccccc3c(=O)c12 (stereo unspecified) | 5.79 | 5.79 | – | 6.54 | 5.71 | 0.1%
CCCCNCC(O)COc1cc(OCCCC)c2c(=O)c3ccccc3oc2c1 (stereo unspecified) | 5.68 | 5.06 | – | 5.79 | 5.81 | 27.1%
COc1cccc2c(=O)c3c(OCc4cccc(Cl)c4)cc(OCC4CO4)cc3oc12 (stereo unspecified) | 5.77 | 6.77 | – | 6.02 | 5.81 | 1.7%
COc1cccc2c1C(=O)c1c(O)c3c(c(O)c1C2=O)C[C@@](O)(C(=O)CO)C[C@@H]3O[C@H]1C[C@H](N)[C@H](O)[C@H](C)O1 [DOXORUBICIN HYDROCHLORIDE] | 5.77 | – | – | 6.15 | 5.85 | –
CCCCNCC(O)COc1cc(OCc2cccc(Cl)c2)c2c(=O)c3ccccc3oc2c1 (stereo unspecified) | 5.55 | 5.65 | 22.4% | 6.77 | 5.93 | 56.3%
CCCCOc1cc(OCC2CO2)cc2oc3ccccc3c(=O)c12 (stereo unspecified) | 5.74 | 5.61 | – | 5.34 | 5.43 | 0%
O=c1c2ccccc2oc2cc(OCC3CO3)cc(OCc3ccccc3)c12 (stereo unspecified) | 5.72 | 5.82 | – | 5.29 | 5.51 | 0%
CCOc1cc(OCC2CO2)cc2oc3ccccc3c(=O)c12 (stereo unspecified) | 6.10 | 5.40 | – | 5.41 | 5.44 | 0%
COc1cccc2c(=O)c3c(OC(C)C)cc(OCC4CO4)cc3oc12 (stereo unspecified) | 5.73 | 6.51 | – | 5.51 | 5.76 | 1.5%
COc1cccc(COc2cc(OCC3CO3)cc3oc4ccccc4c(=O)c23)c1 (stereo unspecified) | 5.80 | 5.83 | – | 5.49 | 5.43 | 0%
O=c1c2ccccc2oc2cc(OCC3CO3)cc(OCCc3cccc(Cl)c3)c12 (stereo unspecified) | 5.84 | 5.38 | – | 5.50 | 5.87 | 0%

Structure (SMILES) | pIC50 [1] | pIC50 [2] | inhibition [3] | pIC50 [4] | pIC50 [5] | inhibition [6]
O=c1c2ccccc2oc2cc(OCC3CO3)cc(OCc3cccc(C(F)(F)F)c3)c12 (stereo unspecified) | 5.37 | 5.29 | – | 5.87 | 5.64 | 0%
COc1cccc(COc2cc(OCC3CO3)cc3oc4c(OC)cccc4c(=O)c23)c1 (stereo unspecified) | 5.61 | 6.46 | – | 5.88 | 5.39 | 0%
CCCCNCC(O)COc1cc(OC(C)C)c2c(=O)c3cccc(OC)c3oc2c1 (stereo unspecified) | 4.84 | 5.02 | – | 7.10 | 5.57 | 7.5%
CCCCNCC(O)COc1cc(OCc2cccc(C(F)(F)F)c2)c2c(=O)c3cccc(OC)c3oc2c1 (stereo unspecified) | 5.58 | 5.58 | 14.2% | 5.70 | 5.70 | 58.1%
CCOc1cc(OCC2CO2)cc2oc3c(OC)cccc3c(=O)c12 (stereo unspecified) | 5.93 | 6.09 | – | 5.92 | 6.08 | 2.5%
CCCCCOc1cc(OCC2CO2)cc2oc3c(OC)cccc3c(=O)c12 (stereo unspecified) | 5.39 | 6.43 | – | 5.77 | 5.34 | 5%
COc1cccc2c(=O)c3c(OCCc4cccc(Cl)c4)cc(OCC4CO4)cc3oc12 (stereo unspecified) | 6.33 | 5.97 | – | 5.95 | 5.56 | 0%
CCCCCOc1cc(OCC2CO2)cc2oc3ccccc3c(=O)c12 (stereo unspecified) | 5.75 | 5.48 | – | 4.96 | < 4.30 | 0%
CCCCNCC(O)COc1cc(OCC)c2c(=O)c3ccccc3oc2c1 (stereo unspecified) | < 4.30 | 4.55 | – | 5.75 | 5.15 | 4.8%
CCCCOc1cc(OCC2CO2)cc2oc3c(OC)cccc3c(=O)c12 (stereo unspecified) | 5.97 | 6.66 | – | 6.51 | 5.79 | 14.1%
CCCCNCC(O)COc1cc(OC(C)C)c2c(=O)c3ccccc3oc2c1 (stereo unspecified) | 4.44 | 4.36 | – | 5.69 | 5.33 | 1.5%
COc1cccc2c(=O)c3c(OCCc4ccc(Cl)cc4)cc(OCC4CO4)cc3oc12 (stereo unspecified) | < 4.30 | 4.34 | – | 5.83 | < 4.30 | 0%
O=c1c2ccccc2oc2cc(OCC3CO3)cc(OCCc3ccc(Cl)cc3)c12 (stereo unspecified) | 5.31 | 5.28 | – | 5.69 | 6.01 | 0%
COc1ccc(COc2cc(OCC3CO3)cc3oc4c(OC)cccc4c(=O)c23)cc1 (stereo unspecified) | 5.76 | 6.38 | – | 5.85 | 5.11 | 0%
CCCCNCC(O)COc1cc(OCCCC)c2c(=O)c3cccc(OC)c3oc2c1 (stereo unspecified) | 5.12 | 5.22 | – | 5.79 | 5.95 | 24.2%
COc1ccc(COc2cc(OCC3CO3)cc3oc4ccccc4c(=O)c23)cc1 (stereo unspecified) | 5.80 | 5.76 | – | 5.43 | 5.53 | 0%
CCCCCOc1cc(OCC(O)CNCCCC)cc2oc3ccccc3c(=O)c12 (stereo unspecified) | 5.59 | 5.34 | – | 7.22 | 5.90 | 29.4%
